# Experimental data collected from several papers.
# Lines come from different studies, so protocols differ.
# Mode: inhibitor
# CDK5 with p25: Cyclin-dependent kinase 5, with p25 (CDK5, Homo sapiens, UniProt Q00535)
# CDK5 with p35: Cyclin-dependent kinase 5, with p35 (CDK5, Homo sapiens, UniProt Q00535)
SMILES,target,effect on,method,cells,concentration,inhibition [%]
CC[C@H](C)[C@H](NC(=O)[C@H](CCC(N)=O)NC(=O)[C@H](CC(C)C)NC(=O)[C@H](CCSC)NC(=O)[C@H](CCCCN)NC(=O)[C@H](CO)NC(=O)[C@H](CO)NC(=O)[C@H](CCSC)NC(=O)[C@H](CC(C)C)NC(=O)[C@H](CC(N)=O)NC(=O)[C@@H](NC(=O)[C@@H](NC(=O)[C@H](CO)NC(=O)[C@H](CC(C)C)NC(=O)[C@H](CS)NC(=O)[C@H](CCCNC(=N)N)NC(=O)[C@H](CC(=O)O)NC(=O)[C@H](Cc1c[nH]c2ccccc12)NC(=O)[C@H](Cc1ccccc1)NC(=O)[C@H](C)NC(=O)[C@H](CCC(=O)O)NC(=O)[C@@H](N)CCCCN)C(C)C)[C@@H](C)CC)C(=O)N[C@@H](CC(N)=O)C(=O)N[C@@H](C)C(=O)O,CDK5 with p25,enzyme activity,radiometric,,1 µM,0
CN1CC(Oc2cnc(C#N)cc2-c2ccn3nc(NC(=O)C4CC4)cc3c2)C1,CDK5 with p25,enzyme activity,,,1 µM,4
Cc1ccc(-n2nc(C(C)(C)C)cc2NC(=O)Nc2ccc(OCCN3CCOCC3)c3ccccc23)cc1,CDK5 with p35,enzyme activity,,,10 µM,-26
COc1cc2ncnc(Nc3ccc(Oc4ccccc4)c(C)c3C)c2cc1OC,CDK5 with p35,enzyme activity,,,1 µM,-1
CN(C)C1CCN(CC#Cc2nn(C3CCCC3)c3nc(NCc4ccccc4)ncc23)C1 (centres unmarked),CDK5 with p25,enzyme activity,FRET,,10 µM,3
CCN1CCN(Cc2ccc(NC(=O)c3ccc(C)c(Oc4ccnc5[nH]ccc45)c3)cc2C(F)(F)F)CC1,"Cyclin-dependent kinase 5 (CDK5, Homo sapiens, UniProt Q00535)",target engagement in cells,chemoproteomics,Huh-7,1 µM,-88.8
CNCc1ccc(-c2cc(-c3nc(-c4ccc(S(=O)(=O)C(C)C)cc4)cnc3N)on2)cc1,CDK5 with p35,enzyme activity,,,0.4 µM,0
Cc1ccc(Nc2nccc(N(C)c3ccc4c(C)n(C)nc4c3)n2)cc1S(N)(=O)=O,CDK5 with p25,enzyme activity,,,10 µM,44
